The text below walks through data of ChEMBL document CHEMBL3352149, “Promiscuity and selectivity in covalent enzyme inhibition: a systematic study of electrophilic fragments” (J Med Chem, 2014).

Active and inactive are the calls of the source. The calls are words filed in the database; no cut-off is given here.

Assay [1] relates to Escherichia coli. Briefly: Inhibition of wild-type Escherichia coli MurD compound preincubated for 10 mins before substrate addition at 25 uM measured after 15 mins by LC-MS method. The procedure, abridged: (§1)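 E. coli wild-type enzyme (4 nM) was preincubated with 25 μM compound for 10 min at 37 °C. Enzymatically generated nucleotide-sugar substrate (~200 μM) plus ATP (~200 μM), or NADPH 200 μM for MurB, was added for 10 min. Reactions were started with amino-acid cosubstrate (MurC–F) or EP-UNAG (MurB), run 15 min at 37 °C, and quenched with formic acid. Product was measured by negative-ESI LC-MS EIC peak area. MgCl2: MurC 10, MurD/E 2, MurF 5 mM; MurB had 5 mM KCl. All in 50 mM NH4HCO3, 0.07% BSA, 1% DMSO; triplicate.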

A further assay relates to HeLa. In words: Cytotoxicity against human HeLa cells assessed as reduction in cell viability after 24 hrs by CellTiter-Blue assay. The class given is cell-based. The procedure, abridged: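 HeLa cells seeded in triplicate at 5×10^3 cells/well and grown 24 h at 37 °C/5% CO2. Compounds at varying concentrations were added as a 2x stock in phenol-red-free DMEM with FBS, penicillin/streptomycin, sodium pyruvate and L-glutamine, then left 24 h. Medium was replaced with CellTiter-Blue medium for 3 h. A570/A610 was read after background subtraction, as % of untreated controls; EC50 derived.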

The target in assay [2] is Methionine aminopeptidase 1 (Homo sapiens) (UniProt P53582). Briefly: Inhibition of human MetAP at 25 uM after 20 mins by HPLC analysis. The essentials: (§2)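 Endpoint assay. Enzyme (50 nM) was preincubated with 25 μM compound for 20 min at 37 °C in 50 mM Tris pH 7.5, 100 mM NaCl, 100 μM CoCl2, 0.075% BSA. MGMM substrate (400 μM) was then added for 15 min (human MetAP-1) or 20 min (E. coli MetAP). Reactions were stopped with TFA. GMM product was quantified by RP-HPLC, UV 214 nm. Triplicate.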

The target of assay [3] is Genome polyprotein (dengue virus type 2) (UniProt P12823). Briefly: Inhibition of Dengue virus serotype 2 NS2B-NS3 protease at 50 uM.
In a further assay the target is Prothrombin (Bos taurus) (UniProt P00735). Briefly: Inhibition of Bovine thrombin using Boc-Val-Pro-Arg-AMC as substrate compound preincubated at 25 uM for 15 mins by fluorescence assay. The procedure, abridged: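 Bovine thrombin (final 10 nM) was preincubated 15 min with 25 μM compound in 50 mM Tris-HCl pH 7.5, 150 mM NaCl, 0.05% Tween 20. The reaction was started with Boc-Val-Pro-Arg-AMC (50 μM final). Fluorescence (ex 355/em 460 nm) was monitored continuously for 10 min; activity taken as slope (RFU/s). Triplicate.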

Assay [4] addresses Genome polyprotein (West Nile virus) (UniProt P06935). In words: Inhibition of West Nile virus NS2B-NS3 protease at 50 uM.
The test system of assay [5] is Escherichia coli. Briefly: Induction of covalent MurE enzyme adduct formation preincubated with UNAG substrate for 10 mins compound treated at 300 uM after 1 hr by ESI-MS analysis.
The subject of assay [6] is Escherichia coli. In words: Induction of covalent MurA enzyme adduct formation preincubated with UNAG substrate for 10 mins compound treated at 300 uM after 1 hr by ESI-MS analysis. The procedure, abridged: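 E. coli MurA (25 μM) preincubated with UNAG 300 μM for 10 min at 37 °C, then test compound added at 300 μM. Incubation ran 60 min at 37 °C in 50 mM NH₄HCO₃, pH 7.9. Samples were spin-desalted on Sephadex G-25, then analysed by flow-injection positive-mode ESI-MS for enzyme adducts. Untreated enzyme served as control.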

A short description of assay [7]: GSH reactivity of the compound assessed as adducts formation by RP-HPLC analysis. The essentials: (§3)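 Fresh aqueous glutathione (10 mM solution) was added to 50 mM Tris-maleate buffer, pH 7.5. The reaction was started with compound from 10 mM DMSO stock (final 250 μM). Mixtures were followed by reversed-phase HPLC on an ODS column with a gradient to 100% B; rate constants are given in l·mol⁻¹·s⁻¹.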

The subject of assay [8] is Escherichia coli. Briefly: Inhibition of Escherichia coli MetAP at 25 uM after 20 mins by HPLC analysis. The procedure, abridged: as §2
The test system of assay [9] is Escherichia coli. In words: Inhibition of wild-type Escherichia coli MurB compound preincubated for 10 mins before substrate addition at 25 uM measured after 15 mins by LC-MS method. The procedure, abridged:
as §1

Assay [10] has as its system Escherichia coli. Briefly: Induction of covalent MetAP enzyme adduct formation at 300 uM after 1 hr by ESI-MS analysis. The procedure, abridged:
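E. coli MetAP (25 μM) was incubated with 300 μM compound for 60 min at 37 °C in 50 mM NH4HCO3, pH 7.9, with 200 μM CoCl2. Untreated enzyme served as control. Samples were spin-desalted on Sephadex G-25 and analysed by flow-injection ESI-MS in positive mode (isocratic water/acetonitrile 95/5 with 0.1% formic acid), looking for covalent adducts.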

The subject of assay [11] is Escherichia coli. Briefly: Inhibition of wild-type Escherichia coli MurE compound preincubated for 10 mins before substrate addition at 25 uM measured after 15 mins by LC-MS method. The procedure, abridged: as §1
For assay [12], the system named is Escherichia coli. In words: Inhibition of wild-type Escherichia coli MurA compound preincubated for 10 mins before substrate addition at 25 uM measured after 15 mins by LC-MS method.
The test system of assay [13] is Escherichia coli. Briefly: Inhibition of wild-type Escherichia coli MurF compound preincubated for 10 mins before substrate addition at 25 uM measured after 15 mins by LC-MS method. The essentials:
as §1

For assay [14], the system named is Escherichia coli. Briefly: Inhibition of wild-type Escherichia coli MurC compound preincubated for 10 mins before substrate addition at 25 uM measured after 15 mins by LC-MS method. The procedure, abridged:
as §1

A short description of assay [15]: GSH reactivity of the compound assessed as half life by RP-HPLC analysis.
Assay [16] relates to Escherichia coli. In words: Induction of covalent MurB enzyme adduct formation preincubated with UNAG substrate for 10 mins compound treated at 300 uM after 1 hr by ESI-MS analysis.
The nature of assay [17]: GSH reactivity of the compound assessed as adducts formation meaured over 3 hrs by RP-HPLC analysis. The essentials: as §3

Genome polyprotein (West Nile virus), sequence (P06935 whole entry): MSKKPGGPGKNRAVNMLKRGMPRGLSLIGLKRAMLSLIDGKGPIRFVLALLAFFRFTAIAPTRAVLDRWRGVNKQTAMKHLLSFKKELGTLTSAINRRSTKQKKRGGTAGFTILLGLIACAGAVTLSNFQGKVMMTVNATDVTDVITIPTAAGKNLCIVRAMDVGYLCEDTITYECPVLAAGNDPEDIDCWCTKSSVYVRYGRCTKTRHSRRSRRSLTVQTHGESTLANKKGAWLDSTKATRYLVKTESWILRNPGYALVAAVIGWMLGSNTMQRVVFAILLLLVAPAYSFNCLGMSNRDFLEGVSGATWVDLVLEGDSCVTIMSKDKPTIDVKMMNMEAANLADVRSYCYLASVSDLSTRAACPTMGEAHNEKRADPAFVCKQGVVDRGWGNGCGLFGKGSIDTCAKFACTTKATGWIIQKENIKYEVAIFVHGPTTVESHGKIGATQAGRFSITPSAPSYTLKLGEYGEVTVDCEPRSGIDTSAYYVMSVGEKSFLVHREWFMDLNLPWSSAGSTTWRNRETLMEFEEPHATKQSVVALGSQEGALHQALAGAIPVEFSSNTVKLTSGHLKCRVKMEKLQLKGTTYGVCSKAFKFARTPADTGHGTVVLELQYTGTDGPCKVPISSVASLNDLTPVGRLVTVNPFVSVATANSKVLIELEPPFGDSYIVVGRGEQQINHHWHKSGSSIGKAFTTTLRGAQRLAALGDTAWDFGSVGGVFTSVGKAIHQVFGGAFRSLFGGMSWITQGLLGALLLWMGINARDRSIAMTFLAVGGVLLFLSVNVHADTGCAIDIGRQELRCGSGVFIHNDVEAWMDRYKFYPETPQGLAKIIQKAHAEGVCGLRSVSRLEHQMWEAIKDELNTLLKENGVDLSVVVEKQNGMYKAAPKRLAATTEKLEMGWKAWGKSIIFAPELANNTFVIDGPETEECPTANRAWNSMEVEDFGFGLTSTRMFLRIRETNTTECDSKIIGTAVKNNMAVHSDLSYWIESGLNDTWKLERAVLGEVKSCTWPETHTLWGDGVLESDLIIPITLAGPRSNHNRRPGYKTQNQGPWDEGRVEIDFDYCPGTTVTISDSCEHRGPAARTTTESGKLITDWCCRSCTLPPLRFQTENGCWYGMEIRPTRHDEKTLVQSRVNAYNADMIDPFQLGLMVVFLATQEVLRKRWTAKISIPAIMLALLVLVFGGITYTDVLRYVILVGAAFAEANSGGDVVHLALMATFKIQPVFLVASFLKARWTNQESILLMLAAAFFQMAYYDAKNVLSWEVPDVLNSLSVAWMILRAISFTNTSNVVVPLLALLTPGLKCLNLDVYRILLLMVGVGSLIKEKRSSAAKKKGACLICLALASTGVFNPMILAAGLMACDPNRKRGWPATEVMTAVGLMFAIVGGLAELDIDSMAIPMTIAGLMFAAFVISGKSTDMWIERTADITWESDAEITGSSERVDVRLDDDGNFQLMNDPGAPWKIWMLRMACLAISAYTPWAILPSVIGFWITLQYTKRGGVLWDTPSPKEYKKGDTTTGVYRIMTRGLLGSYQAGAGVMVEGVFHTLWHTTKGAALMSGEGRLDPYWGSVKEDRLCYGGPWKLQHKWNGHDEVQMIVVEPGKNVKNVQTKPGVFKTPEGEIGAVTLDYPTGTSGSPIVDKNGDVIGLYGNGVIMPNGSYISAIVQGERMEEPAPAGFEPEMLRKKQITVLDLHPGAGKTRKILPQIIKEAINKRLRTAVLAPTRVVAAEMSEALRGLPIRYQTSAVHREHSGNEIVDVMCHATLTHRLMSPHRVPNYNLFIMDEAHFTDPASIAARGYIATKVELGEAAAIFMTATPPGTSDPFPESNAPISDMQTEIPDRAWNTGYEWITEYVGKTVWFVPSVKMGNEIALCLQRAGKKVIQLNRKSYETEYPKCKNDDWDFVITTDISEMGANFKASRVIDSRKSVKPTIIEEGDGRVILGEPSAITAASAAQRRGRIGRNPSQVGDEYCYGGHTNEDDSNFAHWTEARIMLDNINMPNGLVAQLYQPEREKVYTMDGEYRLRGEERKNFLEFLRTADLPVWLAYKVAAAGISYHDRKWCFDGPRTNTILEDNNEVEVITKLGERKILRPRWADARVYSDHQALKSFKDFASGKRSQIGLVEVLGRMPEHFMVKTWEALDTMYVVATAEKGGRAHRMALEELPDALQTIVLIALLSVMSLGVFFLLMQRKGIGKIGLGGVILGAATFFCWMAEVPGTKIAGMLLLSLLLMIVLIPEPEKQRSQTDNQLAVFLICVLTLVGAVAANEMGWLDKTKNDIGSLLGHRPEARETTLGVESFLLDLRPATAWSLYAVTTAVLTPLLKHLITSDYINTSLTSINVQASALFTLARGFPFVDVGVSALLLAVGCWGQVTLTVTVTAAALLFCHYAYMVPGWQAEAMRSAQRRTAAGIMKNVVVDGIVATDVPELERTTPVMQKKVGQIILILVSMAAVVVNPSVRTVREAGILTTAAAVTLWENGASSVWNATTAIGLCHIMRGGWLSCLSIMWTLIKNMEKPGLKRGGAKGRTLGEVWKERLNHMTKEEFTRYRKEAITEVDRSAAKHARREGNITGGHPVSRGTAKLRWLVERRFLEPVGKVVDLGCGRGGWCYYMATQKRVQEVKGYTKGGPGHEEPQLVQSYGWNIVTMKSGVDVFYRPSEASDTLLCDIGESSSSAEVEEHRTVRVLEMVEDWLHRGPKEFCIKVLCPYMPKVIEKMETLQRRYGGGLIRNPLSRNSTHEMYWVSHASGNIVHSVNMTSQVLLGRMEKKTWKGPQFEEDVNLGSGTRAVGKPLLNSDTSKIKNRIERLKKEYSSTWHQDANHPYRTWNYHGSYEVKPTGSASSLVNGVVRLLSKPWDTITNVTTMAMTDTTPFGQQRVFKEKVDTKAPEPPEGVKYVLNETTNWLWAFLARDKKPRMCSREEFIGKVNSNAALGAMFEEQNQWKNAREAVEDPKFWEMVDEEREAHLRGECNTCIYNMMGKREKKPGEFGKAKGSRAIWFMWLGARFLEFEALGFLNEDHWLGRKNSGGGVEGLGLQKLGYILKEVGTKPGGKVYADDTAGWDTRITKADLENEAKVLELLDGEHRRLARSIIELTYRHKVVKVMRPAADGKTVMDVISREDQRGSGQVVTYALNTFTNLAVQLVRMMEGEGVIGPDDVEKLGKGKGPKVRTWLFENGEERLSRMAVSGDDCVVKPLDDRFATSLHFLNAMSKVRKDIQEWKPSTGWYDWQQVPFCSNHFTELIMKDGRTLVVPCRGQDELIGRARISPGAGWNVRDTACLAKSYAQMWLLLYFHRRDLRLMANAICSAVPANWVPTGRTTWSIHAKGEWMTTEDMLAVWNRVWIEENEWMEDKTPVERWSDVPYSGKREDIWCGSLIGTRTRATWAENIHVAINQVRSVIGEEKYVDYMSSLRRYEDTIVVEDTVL

Consider `O=C(CCl)Nc1ccccc1`, for which the inhibition (in the assay with Escherichia coli [1]; in [2]; in assay [3]; at Prothrombin (Bos taurus); in [4]; in the assay on Escherichia coli [8]) was less than 15% throughout. The inhibition in the assay with Escherichia coli [9], in the assay on Escherichia coli [11], with Escherichia coli [12], in the assay with Escherichia coli [13] and in the assay with Escherichia coli [14] was less than 15% each time. In addition, in the assay on HeLa, the EC50 turned out to be 20.9 µM. Also, the Activity (with Escherichia coli [5]; in [7]; in the assay on Escherichia coli [10]) was less than 0.1 L/mol/s each time. In addition, the outcome in the assay on Escherichia coli [6] was inactive.
For the compound `C[S+](C)CC(=O)Nc1ccccc1`, the inhibition (in the assay on Escherichia coli [1]; in assay [2]; in assay [3]; against Prothrombin (Bos taurus); in [4]; in the assay on Escherichia coli [8]) was less than 15% each time. Moreover, the inhibition in the assay with Escherichia coli [9] is less than 15%; in the assay on Escherichia coli [11], 32%; in the assay on Escherichia coli [12], less than 15%; in the assay on Escherichia coli [13] it was less than 15%; with Escherichia coli [14], less than 15%. For the same compound, the EC50 in the assay on HeLa was greater than 100 µM. Also, the Activity with Escherichia coli [5] and in the assay on Escherichia coli [10] was less than 0.1 L/mol/s throughout. Further, in the assay on Escherichia coli [6], the result was inactive.
With `O=C(Nc1ccccc1)n1ccnc1` [IMIDAZOLE-1-CARBOXYLIC ACID PHENYLAMIDE], the inhibition (in the assay with Escherichia coli [1]; in assay [2]; in assay [3]; on Prothrombin (Bos taurus); in assay [4]; in the assay on Escherichia coli [8]) was less than 15% in each case. For the same compound, the inhibition with Escherichia coli [9], in the assay on Escherichia coli [11], with Escherichia coli [12], in the assay with Escherichia coli [13] and with Escherichia coli [14] was less than 15% in each case. Also, the EC50 with HeLa is greater than 100 µM. The Activity (with Escherichia coli [5]; in [7]; with Escherichia coli [10]) was less than 0.1 L/mol/s in each case. In the assay on Escherichia coli [6], the result was inactive.
Take `O=C(Nc1ccccc1)C1CC(Br)=NO1` (stereo not given): in assay [15], the T1/2 is greater than 200 h. The inhibition (in the assay on Escherichia coli [1]; in [2]; in [3]; at Prothrombin (Bos taurus); in [4]; in the assay with Escherichia coli [8]) was less than 15% throughout. Moreover, the inhibition in the assay on Escherichia coli [9], in the assay on Escherichia coli [11], with Escherichia coli [12], in the assay on Escherichia coli [13] and with Escherichia coli [14] was less than 15% each time. The EC50 in the assay on HeLa was greater than 100 µM. The Activity (in the assay on Escherichia coli [5]; in assay [7]; in the assay with Escherichia coli [10]) was less than 0.1 L/mol/s in each case. Further, the outcome in the assay with Escherichia coli [6] was inactive.
With `CCCCNC(=O)C[S+](C)C`, the inhibition (in the assay with Escherichia coli [1]; in assay [2]; in assay [3]; at Prothrombin (Bos taurus); in assay [4]; with Escherichia coli [8]) was less than 15% in each case. In addition, the inhibition with Escherichia coli [9] was less than 15%; with Escherichia coli [11] it was 29%; in the assay with Escherichia coli [12], less than 15%; in the assay with Escherichia coli [13], less than 15%; in the assay with Escherichia coli [14] it was less than 15%. The EC50 in the assay with HeLa is greater than 100 µM. The compound also yielded an Activity with Escherichia coli [5] of less than 0.1 L/mol/s.
With `O=C(Nc1ccc(F)cc1)n1ccnc1`, the inhibition (in the assay on Escherichia coli [1]; in assay [2]; in [3]; against Prothrombin (Bos taurus); in [4]; in the assay with Escherichia coli [8]) was less than 15% in each case. Also, the inhibition is less than 15% in the assay with Escherichia coli [9]; less than 15% in the assay on Escherichia coli [11]; 28% in the assay with Escherichia coli [12]; less than 15% in the assay on Escherichia coli [13]; less than 15% in the assay on Escherichia coli [14]. Moreover, the Activity (with Escherichia coli [16]; in assay [7]) was less than 0.1 L/mol/s in each case.
On to `CCCCNC(=O)C1CC(Br)=NO1` (stereo not given), for which the T1/2 in assay [15] was greater than 200 h. Further, the inhibition (in the assay with Escherichia coli [1]; in assay [2]; in assay [3]; against Prothrombin (Bos taurus); in [4]; in the assay with Escherichia coli [8]) was less than 15% each time. For the same compound, the inhibition with Escherichia coli [9] is less than 15%; in the assay with Escherichia coli [11], 27%; in the assay with Escherichia coli [12] it was less than 15%; in the assay on Escherichia coli [13], less than 15%; in the assay with Escherichia coli [14] it was less than 15%. Also, the EC50 in the assay on HeLa is greater than 100 µM. Further, the Activity in assay [7] was less than 0.1 L/mol/s.
On to `O=C(NCc1ccccc1)C1CC(Br)=NO1` (stereo not given), for which the T1/2 in [15] was greater than 200 h. For the same compound, the inhibition was 16% in the assay on Escherichia coli [1]; less than 15% in assay [2]; less than 15% in [3]; less than 15% at Prothrombin (Bos taurus); less than 15% in assay [4]; less than 15% in the assay on Escherichia coli [8]. The inhibition with Escherichia coli [9] is 18%; with Escherichia coli [11] it was less than 15%; in the assay on Escherichia coli [12] it was less than 15%; in the assay on Escherichia coli [13], 15%; in the assay on Escherichia coli [14] it was less than 15%. Besides, the Activity in assay [7] is less than 0.1 L/mol/s.
Turning to `N#CCC(=O)Nc1ccccc1`, the inhibition (in the assay on Escherichia coli [1]; in assay [2]; in assay [3]; at Prothrombin (Bos taurus); in assay [4]; in the assay on Escherichia coli [8]) was less than 15% each time. The inhibition in the assay on Escherichia coli [9] was less than 15%; with Escherichia coli [11], 23%; in the assay on Escherichia coli [12], less than 15%; in the assay with Escherichia coli [13], less than 15%; in the assay on Escherichia coli [14], less than 15%. The EC50 with HeLa was greater than 100 µM. In addition, the Activity (in the assay with Escherichia coli [5]; in assay [7]; in the assay with Escherichia coli [10]) was less than 0.1 L/mol/s each time. Besides, the outcome in the assay on Escherichia coli [6] was inactive.
On to `C=CC(=O)Nc1ccccc1`, for which the inhibition (in the assay with Escherichia coli [1]; in assay [2]; in assay [3]; against Prothrombin (Bos taurus); in [4]; in the assay on Escherichia coli [8]) was less than 15% each time. The inhibition with Escherichia coli [9], in the assay with Escherichia coli [11], with Escherichia coli [12], in the assay on Escherichia coli [13] and in the assay on Escherichia coli [14] was less than 15% each time. In addition, the EC50 in the assay on HeLa was greater than 100 µM. In addition, the Activity is less than 5% in [17], less than 0.1 L/mol/s with Escherichia coli [5], less than 0.1 L/mol/s in assay [7] and less than 0.1 L/mol/s in the assay with Escherichia coli [10]. In addition, the result with Escherichia coli [6] was inactive.
